Measured values published in publication PMC6607903 (Clinical cancer research : an official journal of the …, 2015).

Assays:
[1] = format: in vivo
[2] = Plasma pharmacokinetics of CUDC-101 and metabolite in patients; format: in vivo, human; conditions: for AUC(0-t) / Cmax / Tmax / Vd / clearance / half-life: human, iv
[3] = monotherapy; cited from earlier work
locally advanced HNSCC = assay: Response evaluation; format: in vivo, human
Method in brief: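 Test compound was infused IV over 1 h, Mon/Wed/Fri, for one week before radiation and then through weeks 1–7. Cisplatin 100 mg/m2 was given on days 2, 23 and 44 (adjustable to 40 mg/m2/week), never on the same day. IMRT delivered 70 Gy in 2 Gy daily fractions to gross disease and 56 Gy in 1.6 Gy fractions to the elective neck. Response was scored by RECIST 1.1 plus site-investigator overall assessment from imaging, PET/CT 12 weeks post-therapy, examination and histology.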

[4] = test system: HPV-negative head and neck cancer cell lines; conditions: cited from earlier work
EGFR = assay: IHC of phosphorylated EGFR in paired tumor biopsies; format: in vivo, human; conditions: 2 pairs, 275 mg/m^2
Method in brief: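 Post-dose tumour biopsies were taken 60±30 min after the end of a 1-h IV infusion of test compound on day −5 or −3, and paired with pre-treatment archival tumour. Staining was done on 5-μm paraffin sections. Antigen retrieval used 10mM Tris, 1mM EDTA, 0.05% Tween 20, pH 9.0, at 95°C for 10 min then 90°C for 5 min. Primary antibody was anti-pEGFR Y1068.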

Akt = conditions: compared with erlotinib or SAHA alone; cited from earlier work

## N.N.[Cl][Pt][Cl] [Cisplatin, reference compound]
[1]; Dose Level 1, 225 mg/m^2 CUDC-101, agent Cisplatin/Radiation
  SAE: Failure to thrive: 1 (25%)

## C#Cc1cccc(Nc2ncnc3cc(OC)c(OCCCCCCC(=O)NO)cc23)c1 [CUDC-101, 7-(4-(3-ethylnylphenylamino)-7-methoxyquinazolin-6-yloxy)-N-hydroxyheptanamide]
[2]; 225 vs 275 mg/m^2
  Dose dependent increase in exposure or peak concentration: no clear dose dependent increase
[2]; IV 3 times per week, days −7 to 43
  Accumulation with this dosing regimen: low probability of accumulation
[2]; plasma, 225 mg/m2
  AUC(0-t): 9920 ng·h/mL
  Cmax: 13100 ng/mL
  Tmax: 0.542 h
  Vd: 26.6 L
  clearance: 938 mL/min
  half-life: 2.83 h
[2]; plasma, 225 mg/m^2
  AUC(0-t): 7110 ng·h/mL
  Cmax: 8890 ng/mL
  Tmax: 1.25 h
  Vd: 54.4 L
  clearance: 895 mL/min
  half-life: 3.91 h
[2]; plasma, 275 mg/m2
  AUC(0-t): 8000 ng·h/mL
  Cmax: 7890 ng/mL
  Tmax: 0.5 h
  Vd: 42.3 L
  clearance: 1060 mL/min
  half-life: 2.88 h
[2]; plasma, 275 mg/m^2
  AUC(0-t): 7770 ng·h/mL
  Cmax: 7820 ng/mL
  Tmax: 0.742 h
  Vd: 76 L
  clearance: 1020 mL/min
  half-life: 6.41 h
[2]; plasma, IV 3 times per week
  Peak concentrations and exposure between days −7 and 43: similar
[2]; plasma, all subjects
  Exposure to the parent compound compared to its metabolite: greater in all subjects
[3]
  MTD as a single agent: 275 mg/m^2
Locally advanced HNSCC; 11 patients, combination with cisplatin and radiation
  Post-treatment clinical assessment: stable, patients (%): 4 (37%)
Locally advanced HNSCC; median of 1.47 (0.68 – 2.3) years of follow-up
  Patients progression free: 90%
[1]; human, in vivo, 1 week
  Single adverse event (discontinuation) at dose level 1: grade 2 joint pain and myalgia
[1]; human, in vivo, 8 weeks
  Patients who experienced a serious adverse event (SAE): 7
[1]; in vivo
  Patients who experienced at least one AE: All patients
  Patients with an SAE considered related to any agent: Five
[4]
  Activity in HPV-negative head and neck cancer cell lines: has activity
EGFR
  Phosphorylation of EGFR (Y1068 and Y1173) in tumor biopsies: trend of EGFR inhibition
Akt
  Phosphorylation of Akt: reduced phosphorylation of Akt
